In ChEMBL document CHEMBL4052657, “Design, synthesis and biological evaluation of sulfonamide-substituted diphenylpyrimidine derivatives (Sul-DPPYs) as potent focal adhesion kinase (FAK) inhibitors with antitumor activity” (Bioorg Med Chem, 2017):

Key:
PANC-1 = experiment: Antiproliferative activity against human PANC1 cells after 72 hrs by CCK8 assay; settings: PANC-1, 72 h
BXPC-3 = experiment: Antiproliferative activity against human BxPC3 cells after 72 hrs by CCK8 assay; settings: BXPC-3, 72 h
L02 = experiment: Antiproliferative activity against human LO2 cells after 72 hrs by CCK8 assay; settings: L02, 72 h
ASPC1 = experiment: Antiproliferative activity against human AsPC1 cells after 72 hrs by CCK8 assay; settings: ASPC1, 72 h
NCI-H1975 = experiment: Antiproliferative activity against gefitinib-resistant human NCI-H1975 cells harboring FAK after 72 hrs by CCK8 assay; format: functional, cell-based; settings: NCI-H1975, 72 h
Summary of the method: (§1)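 Cells in RPMI-1640 with 10% FBS and 1% penicillin-streptomycin, 37 °C, 5% CO2. Seeded at 3,000 to 5,000 cells/well and grown one day, then exposed to compound for 72 h at 1.25 to 40 µmol/L, five replicates per concentration. CCK-8 read-out is absorbance at 450 nm. Dose-response curves used five concentrations. IC50 is the mean of at least three separate experiments.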

Ramos = experiment: Antiproliferative activity against human Ramos cells after 72 hrs by CCK8 assay; format: functional, cell-based; summary of the method: as §1

| IC50 (PANC-1) | IC50 (BXPC-3) | IC50 (ASPC1) | IC50 (NCI-H1975) | IC50 (Ramos) | SMILES | IC50 (L02) |
| --- | --- | --- | --- | --- | --- | --- |
| 1.8 µM | 24.1 µM | 3.49 µM | 4.28 µM | 9.1 µM | CNC(=O)c1ccccc1Nc1nc(Nc2ccc(NS(=O)(=O)c3ccc(OC)cc3)cc2)ncc1Cl | 8.37 µM |
| > 40 µM | 22.5 µM | 10.1 µM | 8.5 µM | 12.1 µM | CNC(=O)c1ccccc1Nc1nc(Nc2ccc(NS(=O)(=O)c3ccc(C)cc3)c(OC)c2)ncc1Cl | > 40 µM |
| 30.4 µM | 20.2 µM | 26.8 µM | > 10 µM | > 10 µM | Nc1ccn([C@@H]2O[C@H](CO)[C@@H](O)C2(F)F)c(=O)n1 [GEMCITABINE] | > 20 µM |
| 0.03 µM | 10.6 µM | 1.78 µM | 4.89 µM | 4.61 µM | CNC(=O)c1ccccc1Nc1nc(Nc2ccc(NS(=O)(=O)c3ccc(OC)cc3)c(C)c2)ncc1Cl | 2.88 µM |
| 5.7 µM | 31.6 µM | 6.69 µM | 12.9 µM | 24.6 µM | CNC(=O)c1ccccc1Nc1nc(Nc2ccc(NS(=O)(=O)c3ccc(F)cc3)c(OC)c2)ncc1Cl | 19.7 µM |
| 3.61 µM | 14.2 µM | 2.75 µM | 6.29 µM | 19.8 µM | CNC(=O)c1ccccc1Nc1nc(Nc2ccc(Oc3ccc(NS(C)(=O)=O)cc3)cc2)ncc1Cl | 16.5 µM |
